In ChEMBL document CHEMBL1132552, “Synthesis, characterization, and structure-activity relationships of amidine-substituted (bis)benzylidene-cycloketone olefin isomers as potent and selective factor Xa inhibitors” (J Med Chem, 1999):

Tests used:
Coagulation factor X = Coagulation factor X (Homo sapiens, UniProt P00742); test: In vitro inhibition of human coagulation factor Xa (Xa) in a purified enzyme system.
Outline: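 Buffer: 150 mM NaCl, 2.5 mM CaCl₂, 50 mM Tris-HCl pH 7.5, 0.1% PEG 6000. For very tight binding, enzyme was lowered to 0.1 nM, or data at 0.3 and 1 nM enzyme were fitted to a modified Morrison equation.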

Prothrombin = Prothrombin (Homo sapiens, UniProt P00734); test: In vitro inhibition of human thrombin(FIIa).
Outline: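 Medium: 150 mM NaCl, 2.5 mM CaCl₂, 50 mM Tris-HCl pH 7.5, 0.1% PEG 6000. Microplate reader readings at room temperature (~23 °C), light excluded, varying inhibitor concentrations. Competitive Ki derived; assays in duplicate.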

Serine protease 1 [1] = target: T1, Serine protease 1 (Bos taurus, UniProt P00760); test: In vitro inhibition of bovine trypsin(Trp).
T1 sequence (P00760 whole entry): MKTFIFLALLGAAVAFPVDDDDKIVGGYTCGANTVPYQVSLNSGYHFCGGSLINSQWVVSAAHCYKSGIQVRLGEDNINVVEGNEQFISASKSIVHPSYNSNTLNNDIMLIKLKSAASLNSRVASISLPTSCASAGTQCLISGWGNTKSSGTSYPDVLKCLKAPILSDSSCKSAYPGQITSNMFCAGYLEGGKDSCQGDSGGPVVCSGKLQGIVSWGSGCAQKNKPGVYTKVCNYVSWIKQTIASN
Outline: (§1)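 Buffer was 150 mM NaCl, 2.5 mM CaCl₂, 50 mM Tris-HCl pH 7.5, 0.1% PEG 6000. Read in a microplate reader at ~23 °C in the dark across varying inhibitor concentrations. Ki from competitive treatment; duplicate runs.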

Serine protease 1 [2] = target: T1, Serine protease 1; test: In vitro inhibition of bovine trypsin (Trp).; outline: as §1

Coagulation factor X, sequence (P00742 41-179 limits assumed): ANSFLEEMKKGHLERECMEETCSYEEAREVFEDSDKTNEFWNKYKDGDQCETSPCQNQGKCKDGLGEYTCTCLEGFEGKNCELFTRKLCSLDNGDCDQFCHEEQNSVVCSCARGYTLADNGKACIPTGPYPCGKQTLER
Coagulation factor X, sequence (P00742 235-488 limits assumed): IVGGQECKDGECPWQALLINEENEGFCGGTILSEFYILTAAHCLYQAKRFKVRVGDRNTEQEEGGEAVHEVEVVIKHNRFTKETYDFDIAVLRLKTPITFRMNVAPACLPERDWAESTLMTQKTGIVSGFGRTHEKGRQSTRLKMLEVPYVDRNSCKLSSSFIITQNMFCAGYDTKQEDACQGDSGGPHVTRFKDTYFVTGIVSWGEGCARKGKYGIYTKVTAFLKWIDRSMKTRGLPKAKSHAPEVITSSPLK

| SMILES | Ki (Coagulation factor X) | Ki (Prothrombin) | Ki (Serine protease 1 [1]) | Ki (Serine protease 1 [2]) |
| --- | --- | --- | --- | --- |
| N=C(N)c1ccc(/C=C2/CC/C(=C\c3ccc(C(=N)N)cc3)C2=O)cc1 | 230 nM | 19200 nM | 730 nM |  |
| NC(=O)c1ccc(/C=C2/CCCC/C(=C/c3ccc(C(N)=O)cc3)C2=O)cc1 | > 5000 nM | 2900 nM | > 5000 nM |  |
| N=C(N)c1ccc(/C=C2\CCCCCCC/C(=C\c3ccc(C(=N)N)cc3)C2=O)cc1 | 960 nM | 730 nM | 3000 nM |  |
| N=C(N)c1ccc(/C=C2\CCCC/C(=C\c3ccc(C(N)=O)cc3)C2=O)cc1 | > 500 nM | > 500 nM | > 500 nM |  |
| CN(C)C(=N)c1ccc(/C=C2/CCCC/C(=C\c3ccc(C(=N)N(C)C)cc3)C2=O)cc1 | > 5000 nM | > 5000 nM | > 5000 nM |  |
| N=C(N)c1ccc(/C=C2\CC/C(=C\c3ccc(C(=N)N)cc3)C2=O)cc1 | 4600 nM | 2200 nM | 590 nM |  |
| NC(=O)c1ccc(/C=C2/CCCC/C(=C\c3ccc(C(N)=O)cc3)C2=O)cc1 | > 5000 nM |  |  |  |
| CN(C)C(=N)c1ccc(/C=C2\CCCC/C(=C\c3ccc(C(=N)N(C)C)cc3)C2=O)cc1 | > 5000 nM | > 5000 nM |  | > 5000 nM |
| N=C(N)c1ccc(/C=C2\CCCC/C(=C/c3ccc(C(N)=O)cc3)C2=O)cc1 | 1850 nM | 350 nM | 500 nM |  |
| CN(C)C(=N)c1ccc(/C=C2\CCCC/C(=C\c3ccc(C(=N)N)cc3)C2=O)cc1 | 350 nM | 3700 nM | 500 nM |  |
| C/N=C(\N)c1ccc(/C=C2\CCCC/C(=C\c3ccc(C(=N)N)cc3)C2=O)cc1 |  |  | 840 nM |  |
| N=C(N)c1ccc(/C=C2\CC(C(=O)O)C/C(=C\c3ccc(C(=N)N)cc3)C2=O)cc1 (stereo not drawn) | 24400 nM | 21500 nM | 880 nM |  |
| N=C(N)c1ccc(/C=C2/CCCCCCC/C(=C/c3ccc(C(=N)N)cc3)C2=O)cc1 |  |  | 2200 nM |  |
| N=C(N)c1ccc(/C=C2/CCCCCCC/C(=C\c3ccc(C(=N)N)cc3)C2=O)cc1 |  | 150 nM | 2100 nM |  |
| CN(C)C(=N)c1ccc(/C=C2/CCCC/C(=C/c3ccc(C(=N)N(C)C)cc3)C2=O)cc1 | 1600 nM | > 5000 nM | > 5000 nM |  |
| N=C(N)c1ccc(/C=C2/CCCC/C(=C/c3ccc(C(N)=O)cc3)C2=O)cc1 | 50 nM | 110 nM | 690 nM |  |
| N=C(N)c1ccc(/C=C2\CCCCCC/C(=C\c3ccc(C(=N)N)cc3)C2=O)cc1 | 390 nM | 3700 nM | 1500 nM |  |

Next, values leading:

| Ki (Coagulation factor X) | Ki (Prothrombin) | Ki (Serine protease 1 [1]) | Ki (Serine protease 1 [2]) | SMILES |
| --- | --- | --- | --- | --- |
| 3300 nM | 630 nM | 56 nM |  | N=C(N)c1ccc(/C=C2\CC(c3ccccc3)C/C(=C\c3ccc(C(=N)N)cc3)C2=O)cc1 (stereo not drawn) |
| 18 nM | 810 nM | 440 nM |  | N=C(N)c1ccc(/C=C2/CCC/C(=C/c3ccc(C(=N)N)cc3)C2=O)cc1 |
|  |  | 170 nM |  | N=C(N)c1ccc(/C=C2\CCC/C(=C\c3ccc(C(=N)N)cc3)C2=O)cc1 |
| 1800 nM | 2100 nM | 310 nM |  | N=C(N)c1ccc(/C=C2\CCCCC/C(=C\c3ccc(C(=N)N)cc3)C2=O)cc1 |
| 395 nM | 325 nM | 160 nM |  | N=C(N)c1ccc(/C=C2/CC(c3ccccc3)C/C(=C\c3ccc(C(=N)N)cc3)C2=O)cc1 (stereo not drawn) |
| 2.8 nM | 290 nM | 190 nM |  | N=C(N)c1ccc(/C=C2/CCCCCC/C(=C/c3ccc(C(=N)N)cc3)C2=O)cc1 |
|  | 120 nM | 260 nM |  | N=C(N)c1ccc(/C=C2/CCC/C(=C\c3ccc(C(=N)N)cc3)C2=O)cc1 |
| 4.8 nM | 1100 nM | 100 nM |  | COC(=O)C1C/C(=C/c2ccc(C(=N)N)cc2)C(=O)/C(=C\c2ccc(C(=N)N)cc2)C1 (stereo not drawn) |
| 6.9 nM | > 50000 nM | 430 nM |  | N=C(N)c1ccc(/C=C2/CC(C(=O)O)C/C(=C/c3ccc(C(=N)N)cc3)C2=O)cc1 (stereo not drawn) |
| > 500 nM | 600 nM | 224 nM |  | COC(=O)C1C/C(=C/c2ccc(C(=N)N)cc2)C(=O)/C(=C/c2ccc(C(=N)N)cc2)C1 (stereo not drawn) |
| 52 nM | 120 nM | 15 nM |  | CN(C)C(=N)c1ccc(/C=C2/CCCC/C(=C\c3ccc(C(=N)N)cc3)C2=O)cc1 |
| 12 nM | 1600 nM | 30 nM |  | C/N=C(\N)c1ccc(/C=C2/CCCC/C(=C/c3ccc(C(=N)N)cc3)C2=O)cc1 |
| 225 nM | 630 nM | 61 nM |  | CCOC(=O)N1C/C(=C/c2ccc(C(=N)N)cc2)C(=O)/C(=C/c2ccc(C(=N)N)cc2)C1 |
| 2.5 nM | 380 nM | 20 nM |  | CCOC(=O)N1C/C(=C/c2ccc(C(=N)N)cc2)C(=O)/C(=C\c2ccc(C(=N)N)cc2)C1 |
| > 5000 nM | 4400 nM | 72 nM |  | COC(=O)C1C/C(=C\c2ccc(C(=N)N)cc2)C(=O)/C(=C/c2ccc(C(=N)N)cc2)C1 (stereo not drawn) |
| > 5000 nM | 3300 nM | 125 nM |  | CCOC(=O)N1C/C(=C\c2ccc(C(=N)N)cc2)C(=O)/C(=C/c2ccc(C(=N)N)cc2)C1 |
|  |  | 90 nM |  | CN(C)C(=N)c1ccc(/C=C2/CCCC/C(=C/c3ccc(C(=N)N)cc3)C2=O)cc1 |
| 500 nM | 360 nM | 155 nM |  | C/N=C(/N)c1ccc(/C=C2/CCCC/C(=C\c3ccc(C(=N)N)cc3)C2=O)cc1 |
| 320 nM |  | 340 nM |  | N=C(N)c1ccc(/C=C2/CCCCCC/C(=C\c3ccc(C(=N)N)cc3)C2=O)cc1 |
| 5.2 nM | 1700 nM | 100 nM |  | N=C(N)c1ccc(/C=C2/CC(c3ccccc3)C/C(=C/c3ccc(C(=N)N)cc3)C2=O)cc1 (stereo not drawn) |
| 4.6 nM | 300 nM | 100 nM |  | N=C(N)c1ccc(/C=C2/CCCCC/C(=C/c3ccc(C(=N)N)cc3)C2=O)cc1 |
| 130 nM |  | 30 nM |  | N=C(N)c1ccc(/C=C2/CCCCC/C(=C\c3ccc(C(=N)N)cc3)C2=O)cc1 |
